In the library only some 12% were active in any assay of this set; here they are far more common.
RAM network inh: yeast RAM network inhibition | S. cerevisiae dse1pr::URA3 reporter, 5-FOA growth OD615, 2 d; analog-sensitive cbk1-as2 kinase mutant strain | inhibition, % at 50 µM | 1.8% of 190,000 active;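 active means inhibition above a set limit, 3 SD over mean compound inhibition, cut at about 8.4% in these data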;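 further: inhibition rescues growth on 5-FOA so higher OD means more RAM inhibition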
L major viab: reduces viability of Leishmania major promastigotes. resazurin fluorescence viability. inhibition, % at 10 µM. 9% of 200,000 active. AID 1063; in the data active means inhibition above about 50%;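 further: promastigotes grown with compound for 44 hours at 28 °C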
WT yeast gro inh: growth inhibition of WT yeast, mitochondrial fusion screen | 2.1% of 190,000 active | mitochondrial fusion phenotypic screen, WT strain | inhibition, % at 10 µM; in the data active means inhibition above about 58%; tested in S. cerevisiae
ABCB1 inh: human ABCB1 inhibition, ABCG2 as counter-screen. AID 1326. CCRF-Adr cells, JC-1 efflux, flow cytometry. P08183. 0.067% of 190,000 active. inhibition, % at 6.6 µM; in the data active means inhibition above about 40%;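 further: higher value means more JC-1 retained so stronger ABCB1 efflux block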
ABCG2 inh: human ABCG2 inhibition, ABCB1 as counter-screen; 0.1% of 190,000 active; Q9UNQ0; inhibition, % at 6.6 µM; AID 1325; IgMXP3 cells, JC-1 efflux, flow cytometry;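 active means inhibition above 80%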
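test system = two drug-resistant human cell lines, ABCG2 and ABCB1 | amount = 3 million cells/mL final, two lines in 1:1 ratio | reagent = JC-1 transporter substrate | doses = one concentration, 6.6 µM final | incubation = 10 min at 25 °C | signal = flow cytometric JC-1 green MFI at 530 nm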
Of the large screens only hits and unclear results are named; the others gave an inactive call.

CC(C)N(CC#CCC(O)(c1ccccc1)C1CCCC1)CCO (stereo not drawn)	none
COc1ccccc1N1CCN(C(=O)C2CCC(Cn3c(=S)[nH]c4ccccc4c3=O)CC2)CC1 (stereo not drawn)	L major viab 64
COC(=O)c1ccccc1NC(=O)C1CCN(S(=O)(=O)c2cc(C)ccc2OC)CC1	L major viab 76
COc1cc(C(=O)OCc2ccc(C)cc2)cc(NC(=O)c2cccs2)c1OC	L major viab 55
Cc1cccc(OCC(=O)Nc2ccc(N3CCN(C(=O)c4ccccc4)CC3)cc2)c1	none
O=C(NC(=S)Nc1ccc(N2CCCC2)cc1)c1ccccc1[N+](=O)[O-]	L major viab 54
Cc1nccn1S(=O)(=O)c1ccc(Br)cc1Br	L major viab 86
COC(=O)C1C(c2ccc(N(C)C)cc2)C(C(=O)OC)S(=O)(=O)CS1(=O)=O (stereo not drawn)	none
COc1ccc(NC(=O)c2ccc(=O)[nH]c2)cc1S(=O)(=O)N1CCCCC1	L major viab 56
O=c1cc(CSc2ccccc2)nc(-c2ccncc2)[nH]1	none
CCc1cccc2c(C=C(C#N)C#N)cn(CC(=O)N3CCCCCC3)c12	none
CN(C(=O)c1sc2nc(N3CCOCC3)c3c(c2c1N)CCCC3)c1ccccc1	L major viab 100
O=C(NCCCN1CCOCC1)c1sc2ccccc2c1Cl	L major viab 79.7
O=C1c2cccc3c([N+](=O)[O-])ccc(c23)C(=O)N1c1nccs1	L major viab 64
Cc1nc(N2CCC(C)CC2)c2c(C)c(C(=O)Nc3ccccc3C(F)(F)F)sc2n1	L major viab 51
CCCOc1ccc(Cl)cc1CN1CCOCC1	none
O=C(COc1ccc(Cl)cc1Cl)Nc1ccccn1	WT yeast gro inh 66
O=C(C1CCN(Cc2ccc(Cl)cc2)CC1)N1CCN(C(c2ccccc2)c2ccccc2)CC1	L major viab 88
c1ccc(-n2ncc3c(NCc4cccnc4)ncnc32)cc1	L major viab 61
CCc1cccc(C)c1NC(=O)CSc1nnc(CCCOc2ccc(Cl)cc2Cl)n1C	none
Cc1nc(NC2=NCN(CC3CCCO3)CN2)nc2ccccc12 (stereo not drawn)	none (no result: RAM network inh, WT yeast gro inh, ABCB1 inh, ABCG2 inh)
CCC(CC)c1nnc(NC(=O)CCNC(=O)c2ccccc2Cl)s1	none
Cc1cc(C)cc(NS(=O)(=O)c2ccc3c(c2)c(=O)n(C)c(=O)n3C)c1	L major viab 97
C/C(=N\NC(=O)c1cccc(Br)c1)c1cccc(NC(=O)c2ccc(C)o2)c1	L major viab 56.1
CC(C)C(=O)Nc1sc2c(c1-c1nc3ccccc3[nH]1)CCCC2	L major viab 61
CCOC(=O)C1CCN(C(c2cccnc2)c2c(NC(=O)c3ccco3)sc(C)c2C)CC1 (stereo not drawn)	L major viab 93.4
COc1ccc(-c2nc3n(n2)C(c2ccccc2Cl)C(C(N)=O)=C(C)N3)cc1 (stereo not drawn)	none
COc1cc(NC(=O)c2ccc([N+](=O)[O-])cc2)c(OC)cc1NC(=O)CC(C)C	none
O=C(Nc1ccc(-c2ccc3nncn3n2)cc1)c1ccc(Br)o1	none
COc1ccccc1Sc1nc(-c2ccccn2)ncc1OC	L major viab 83
NC(=O)c1ccsc1NC(=O)CSc1nnc2ccccn12	none
Cc1c(C(=O)NCc2cccnc2)sc2nc(-c3ccc(F)cc3)cn12	L major viab 96.3
COc1ccc(-c2nnn(CC(=O)NCCc3ccc(OC)c(OC)c3)n2)cc1	none
Cc1ccc(C(C(=O)NC2CCCCC2)N(C(=O)Cc2c[nH]c3ccccc23)c2ccccc2)o1 (stereo not drawn)	none
O=C(Nc1ccc2nc3n(c(=O)c2c1)CCCC3)c1cccc([N+](=O)[O-])c1	RAM network inh 8.8
CCCNc1nc(Cl)nc(NC(C)(C)C)n1	none
COc1cc(/C=C2/SC(=S)N(CC3CCCO3)C2=O)ccc1O (stereo not drawn)	none
CCNc1nc(-c2ccc(Cl)cc2)cs1	none
COc1ccc(C=O)cc1Cn1ccnc1C	none
CCOc1ccc(NC(=S)NNC(=O)CC(C)O)cc1 (stereo not drawn)	none
CC1CCCCC1NC(=O)CN1C(=O)CSc2cc(S(=O)(=O)N3CCCCCC3)ccc21 (stereo not drawn)	none
Cc1cc(C(=O)NC(=S)Nc2cccc(NC(=O)C(C)C)c2)ccc1[N+](=O)[O-]	L major viab 82
CCN(c1ccccc1)S(=O)(=O)c1cc(C(=O)Oc2ccc3c(C)cc(=O)oc3c2)ccc1C	L major viab 67
N#CC1=CN(Cc2ccccc2)C=C(/C=N/Nc2ccccc2)C1	L major viab 97.5
COc1ccc(-n2ncc3c(NCCCN4CCOCC4)ncnc32)cc1	none
COc1cccc(/C=N/NC(=O)c2nc(-c3ccccc3)cc(-c3ccccc3)n2)c1O	L major viab 99.8
CCNC(=O)CC1C(=O)N(c2ccccc2)C(=O)N1Cc1ccc(OC)cc1 (stereo not drawn)	none
CSc1ccc(CN2CCN(C3CCCC3)C(CCO)C2)cc1 (stereo not drawn)	L major viab 62.2
O=C1C2C3CCC(C3NCc3ccccc3)C2C(=O)N1Cc1ccccc1 (stereo not drawn)	L major viab 60
COc1ccccc1N1CCN(S(=O)(=O)c2ccc3nc(-c4ccccc4)[nH]c3c2)CC1	L major viab 56.8
C[n+]1c2n(c3ccccc31)N=C(c1cc(C(C)(C)C)c(O)c(C(C)(C)C)c1)CS2	L major viab 100, WT yeast gro inh 76
COc1cccc(/C=C/C(=O)OCC(=O)N2c3ccccc3NC(=O)C2(C)C)c1	none
COc1ccc(/C=C(\C#N)C(=O)OCCNC(=O)c2ccncc2)cc1	none
Cc1ccc2c(c1)-c1ncc(C(=O)c3cc(Br)ccc3O)cc1CO2	none
COc1cc2c(cc1OC)C(Nc1ccccc1)=NC(C)(C)C2	none
COc1cccc(CNCCc2c[nH]c3ccccc23)c1OCc1ccccc1	L major viab 99
N#C/C(=N\Nc1ccccc1[N+](=O)[O-])C(=N)N1CCCCC1	none
Cc1cccc(NC(=S)Nc2ccc(N3CCOCC3)cc2)c1C	none
O=c1[nH]c(Cc2ccccn2)nc2scc(-c3ccccc3Cl)c12	none
Clc1ccc(/C=N/NC(=Nc2ccccc2)c2ccccn2)c(Cl)c1	WT yeast gro inh 74.1
O=C(CNC(=S)N(Cc1ccccc1)Cc1cccnc1)N1CCOCC1	none
COc1cc(NC(=O)COC(=O)/C=C/c2ccc(OC)c(OC)c2)cc(OC)c1	none
CCn1c(/C=C/N(C)c2ccccc2)[n+](CC)c2ccc(Cl)cc21	L major viab 100.2
COc1ccc(S(=O)(=O)N2CCN(S(=O)(=O)c3ccc4c(c3)OCCO4)CC2)cc1C	L major viab 61
CNCC(O)COc1cccc(OC)c1 (stereo not drawn)	none
CCOC(=O)c1ccc2c(c1)n(CC)c(/C=C/Nc1ccccc1)[n+]2CC	none
COc1ccccc1OCCn1c(=O)oc2ccc(C)cc21	none
CS(=O)(=O)N1CCN(c2ccc(NC(=O)c3ccccc3)cc2)CC1	none
CCN(CC)S(=O)(=O)c1ccc(C)c(NC(=S)N2CCN(C/C=C/c3ccccc3)CC2)c1	L major viab 60
CCC1CCCCN1c1nc(-c2ccncc2)nc2ccccc12 (stereo not drawn)	L major viab 94.7
